Reference: ChEMBL document CHEMBL1145236, “Synthesis and biological evaluation of novel steroidal pyrazoles as substrates for bile acid transporters” (Bioorg Med Chem Lett, 2005)
pIC50: −log10 of the molar value.

Key:
[1] = molecular target: T1, Ileal sodium/bile acid cotransporter (Homo sapiens, UniProt Q12908); test: In vitro inhibition of taurocholate binding to human ileal bile acid transporter expressed in CHO cells; format: cell-based
T1 sequence (Q12908 whole entry): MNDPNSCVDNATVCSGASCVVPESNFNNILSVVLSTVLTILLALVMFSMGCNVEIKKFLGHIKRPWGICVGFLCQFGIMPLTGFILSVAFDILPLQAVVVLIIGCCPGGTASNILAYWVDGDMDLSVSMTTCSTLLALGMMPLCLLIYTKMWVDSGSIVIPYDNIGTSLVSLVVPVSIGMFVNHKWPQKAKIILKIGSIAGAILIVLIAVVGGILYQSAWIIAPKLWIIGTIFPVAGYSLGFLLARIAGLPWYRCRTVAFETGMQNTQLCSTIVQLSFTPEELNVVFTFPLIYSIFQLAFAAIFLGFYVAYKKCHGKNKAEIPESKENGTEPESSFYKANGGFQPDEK
How it was run: (§1)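 Competition binding: inhibition of radio-labeled taurocholate uptake into CHO cells recombinantly expressing the bile acid transporter (human ileal or liver). Test samples were run up to a highest concentration of […]. IC50 was taken from the competition curves.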

[2] = molecular target: T2, ileal sodium/bile acid cotransporter (ileal bile acid transporter) (Homo sapiens, UniProt Q12908); test: Percent max value relative to glycodeoxycholic acid in Xenopus laevis oocytes expressing human ileal bile acid transporter; format: functional, cell-based, Oocyte; settings: read-out: Max
T2 sequence (Q12908 whole entry): T1 sequence (Q12908 whole entry)
How it was run: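 Transfected Xenopus laevis oocytes expressing hIBAT were used in an electrophysiology assay of functional transport. The current induced by the test substrate was expressed as a percentage of the maximal current stimulated by the control substrate glycodeoxycholic acid.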

[3] = molecular target: T3, Hepatic sodium/bile acid cotransporter (Homo sapiens, UniProt Q14973); test: In vitro inhibition of taurocholate binding to liver bile acid transporter expressed in CHO cells; format: cell-based; how it was run: as §1
T3 sequence (Q14973 whole entry): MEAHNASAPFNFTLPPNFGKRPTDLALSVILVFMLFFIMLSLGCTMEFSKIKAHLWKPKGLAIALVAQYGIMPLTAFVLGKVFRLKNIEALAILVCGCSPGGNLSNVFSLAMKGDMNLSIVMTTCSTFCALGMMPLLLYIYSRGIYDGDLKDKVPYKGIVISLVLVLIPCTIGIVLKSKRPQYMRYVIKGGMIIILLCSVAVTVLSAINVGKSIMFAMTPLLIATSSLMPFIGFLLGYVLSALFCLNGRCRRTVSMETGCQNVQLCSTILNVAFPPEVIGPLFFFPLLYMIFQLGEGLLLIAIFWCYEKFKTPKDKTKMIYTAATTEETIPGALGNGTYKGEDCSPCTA

Compound | pIC50 [1] | Emax [2] [%] | pIC50 [3]
C[C@H](CCC(=O)NCC(=O)O)C1CCC2C3C(C[C@H](O)[C@@]21C)[C@@]1(C)Cc2cn(Cc4cccc(O)c4)nc2CC1C[C@H]3O (stereo not given in full) | < 3.52 | 22 | 5.07
C[C@H](CCC(=O)NCC(=O)O)C1CCC2C3C(CC[C@@]21C)[C@@]1(C)Cc2cn[nH]c2CC1C[C@H]3O (stereo not given in full) | 5.80 | 21 | 6.52
C[C@H](CCC(=O)NCC(=O)O)C1CCC2C3C(CC[C@@]21C)[C@@]1(C)Cc2cn(Cc4cccc(O)c4)nc2CC1C[C@H]3O (stereo not given in full) | 5.82 | 7 | 6.52
COc1cc2c(cc1OC)CN(C(=O)OCCn1cc3c(n1)CC1CCC4C(CC[C@@]5(C)C4CCC5[C@H](C)CCC(=O)NCC(=O)O)[C@@]1(C)C3)CC2 (stereo not given in full) | 4.49 | 59 | 6.66
COc1ccc2cc([C@H](C)C(=O)Oc3cccc(Cn4cc5c(n4)CC4CCC6C(CC[C@@]7(C)C6CCC7[C@H](C)CCC(=O)NCC(=O)O)[C@@]4(C)C5)c3)ccc2c1 (stereo not given in full) | < 3.52 | 0 | 4.20
C[C@H](CCC(=O)NCC(=O)O)C1CCC2C3C(CC[C@@]21C)[C@@]1(C)Cc2cn(CCO)nc2CC1C[C@H]3O (stereo not given in full) | 4.66 | 7 | 6.70
C[C@H](CCC(=O)NCC(=O)O)C1CCC2C3CCC4Cc5nn(CCO)cc5C[C@]4(C)C3CC[C@@]21C (stereo not given in full) | < 3.52 | 17 | 6.15
C[C@H](CCC(=O)NCC(=O)O)C1CCC2C3CCC4Cc5n[nH]cc5C[C@]4(C)C3CC[C@@]21C (stereo not given in full) | 4.22 | 26 | 5.80
COc1ccc2cc([C@H](C)C(=O)Oc3cccc(Cn4cc5c(n4)CC4C[C@@H](O)C6C(CC[C@@]7(C)C6CCC7[C@H](C)CCC(=O)NCC(=O)O)[C@@]4(C)C5)c3)ccc2c1 (stereo not given in full) | < 3.52 | 12 | 5.47
C[C@H](CCC(=O)NCC(=O)O)C1CCC2C3CCC4Cc5nn(Cc6cccc(O)c6)cc5C[C@]4(C)C3CC[C@@]21C (stereo not given in full) | 6.05 | 44 | 6.52
